# Columns and labels:
# Type in all cases: functional
# [1] = test system: Bacillus cereus; experiment: Antibacterial activity against Bacillus cereus N258 after 18 hrs by agar dilution method; conditions: N258, 18 h
# Method in brief: (§1)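 Agar-dilution MIC against Gram-positive strains. Compounds in DMSO, geometric dilutions giving final 100−0.75 mg/L in Mueller Hinton agar. Strains grown 18 h at 37 °C in trypticase soy broth, diluted in sterile water, spotted by Steers inoculator (about 1000 UFC/spot). Plates incubated 18 h at 37 °C; DMSO blank; ofloxacin positive control. MIC = lowest concentration with no visible growth.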
# [2] = test system: Listeria monocytogenes; experiment: Antibacterial activity against Listeria monocytogenes CIP 103575 after 18 hrs by agar dilution method; conditions: CIP 103575, 18 h; method in brief: as §1
# [3] = test system: Staphylococcus epidermidis; experiment: Antibacterial activity against Staphylococcus epidermidis CIP 53124 after 18 hrs by agar dilution method; conditions: CIP 53124, 18 h; method in brief: as §1
# [4] = test system: Enterococcus casseliflavus; experiment: Antibacterial activity against Enterococcus casseliflavus N487 after 18 hrs by agar dilution method; conditions: N487, 18 h; method in brief: as §1
# [5] = test system: Enterococcus faecium; experiment: Antibacterial activity against Enterococcus faecium N733 after 18 hrs by agar dilution method; conditions: N733, 18 h; method in brief: as §1
# [6] = test system: Enterococcus gallinarum; experiment: Antibacterial activity against Enterococcus gallinarum N489 after 18 hrs by agar dilution method; conditions: N489, 18 h; method in brief: as §1
# [7] = test system: MRC5; experiment: Cytotoxicity against human MRC5 cells assessed as growth inhibition at 10^-5 M after 72 hrs by MTS assay relative to control; conditions: MRC5, 72 h, read-out: GI
# Method in brief: (§2)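 Cells from ATCC; HCT-116 grown in RPMI 1640 and MRC5 in DMEM, each with 10% FCS and 1% glutamine, 37 °C, 5% CO2. Seeded at 2.5 × 10^3 cells/well, cultured 24 h, then exposed to compounds at 1 and 10 μM final for 72 h. MTS read-out, absorbance 490 nm; percent index from treated/control OD490 × 100, three experiments.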
# [8] = test system: Staphylococcus aureus; experiment: Antibacterial activity against Staphylococcus aureus CIP 53154 after 18 hrs by agar dilution method; conditions: CIP 53154, 18 h; method in brief: as §1
# [9] = test system: Corynebacterium striatum; experiment: Antibacterial activity against Corynebacterium striatum N840 after 18 hrs by agar dilution method; conditions: N840, 18 h; method in brief: as §1
# [10] = test system: Enterococcus faecalis; experiment: Antibacterial activity against Enterococcus faecalis N520 after 18 hrs by agar dilution method; conditions: N520, 18 h; method in brief: as §1
# [11] = test system: Staphylococcus saprophyticus; experiment: Antibacterial activity against Staphylococcus saprophyticus E260 after 18 hrs by agar dilution method; conditions: E260, 18 h; method in brief: as §1
# [12] = test system: HCT-116; experiment: Cytotoxicity against human HCT116 cells assessed as growth inhibition at 10^-5 M after 72 hrs by MTS assay relative to control; conditions: HCT-116, 72 h, read-out: GI; method in brief: as §2
# [13] = test system: Staphylococcus haemolyticus; experiment: Antibacterial activity against Staphylococcus haemolyticus CIP 8156 after 18 hrs by agar dilution method; conditions: CIP 8156, 18 h; method in brief: as §1
# [14] = test system: Streptococcus agalactiae; experiment: Antibacterial activity against Streptococcus agalactiae CIP 103227 after 18 hrs by agar dilution method; conditions: ATCC 13813, 18 h; method in brief: as §1
# [15] = test system: Enterococcus faecalis; experiment: Antibacterial activity against Enterococcus faecalis CIP 104676 after 18 hrs by agar dilution method; conditions: CIP 104676, 18 h; method in brief: as §1
# [16] = test system: Enterococcus faecalis; experiment: Antibacterial activity against Enterococcus faecalis CIP 103214 after 18 hrs by agar dilution method; conditions: CIP 103214, 18 h; method in brief: as §1
# [17] = test system: Listeria monocytogenes; experiment: Antibacterial activity against Listeria monocytogenes N851 after 18 hrs by agar dilution method; conditions: N851, 18 h; method in brief: as §1
# [18] = test system: Enterococcus hirae; experiment: Antibacterial activity against Enterococcus hirae CIP 5855 after 18 hrs by agar dilution method; conditions: CIP 5855, 18 h; method in brief: as §1
# [19] = test system: Staphylococcus aureus; experiment: Antibacterial activity against Staphylococcus aureus CIP 483 after 18 hrs by agar dilution method; conditions: CIP 483, 18 h; method in brief: as §1
# [20] = test system: Enterococcus faecium; experiment: Antibacterial activity against Enterococcus faecium CIP 103014 after 18 hrs by agar dilution method; conditions: CIP 103014, 18 h; method in brief: as §1
# [21] = test system: Listeria monocytogenes; experiment: Antibacterial activity against Listeria monocytogenes N836 after 18 hrs by agar dilution method; conditions: N836, 18 h; method in brief: as §1
# [22] = test system: Staphylococcus aureus; experiment: Antibacterial activity against Staphylococcus aureus ATCC 9144 oxford after 18 hrs by agar dilution method; method in brief: as §1
# [23] = test system: Staphylococcus aureus; experiment: Antibacterial activity against Staphylococcus aureus CIP 5710 after 18 hrs by agar dilution method; conditions: CIP 5710, 18 h; method in brief: as §1
# [24] = test system: Enterococcus gallinarum; experiment: Antibacterial activity against Enterococcus gallinarum N492 after 18 hrs by agar dilution method; conditions: N492, 18 h; method in brief: as §1
# [25] = test system: Staphylococcus aureus; experiment: Antibacterial activity against Staphylococcus aureus ATCC 25923 after 18 hrs by agar dilution method; conditions: ATCC 25923, 18 h; method in brief: as §1
# [26] = test system: Enterococcus casseliflavus; experiment: Antibacterial activity against Enterococcus casseliflavus CIP 103018 after 18 hrs by agar dilution method; conditions: CIP 103018, 18 h; method in brief: as §1
# [27] = test system: Enterococcus faecium; experiment: Antibacterial activity against Enterococcus faecium N507 after 18 hrs by agar dilution method; conditions: N507, 18 h; method in brief: as §1
# [28] = test system: HCT-116; experiment: Cytotoxicity against human HCT116 cells assessed as growth inhibition at 10^-6 M after 72 hrs by MTS assay relative to control; conditions: HCT-116, 72 h, read-out: GI; method in brief: as §2
# [29] = test system: MRC5; experiment: Cytotoxicity against human MRC5 cells assessed as growth inhibition at 10^-6 M after 72 hrs by MTS assay relative to control; conditions: MRC5, 72 h, read-out: GI; method in brief: as §2
# [30] = test system: Enterococcus gallinarum; experiment: Antibacterial activity against Enterococcus gallinarum CIP 105985 after 18 hrs by agar dilution method; conditions: CIP 105985, 18 h; method in brief: as §1
# [31] = test system: Enterococcus durans; experiment: Antibacterial activity against Enterococcus durans CIP 104999 after 18 hrs by agar dilution method; conditions: CIP 104999, 18 h; method in brief: as §1
# [32] = test system: Enterococcus faecium; experiment: Antibacterial activity against Enterococcus faecium N823 after 18 hrs by agar dilution method; conditions: N823, 18 h; method in brief: as §1
# [33] = test system: Bacillus cereus; experiment: Antibacterial activity against Bacillus cereus N349 after 18 hrs by agar dilution method; conditions: N349, 18 h; method in brief: as §1
# [34] = test system: Staphylococcus intermedius; experiment: Antibacterial activity against Staphylococcus intermedius N987 after 18 hrs by agar dilution method; conditions: N987, 18 h; method in brief: as §1
# [35] = test system: Mammaliicoccus sciuri; experiment: Antibacterial activity against Staphylococcus sciuri N993 after 18 hrs by agar dilution method; conditions: N993, 18 h; method in brief: as §1
# [36] = test system: Bacillus spizizenii; experiment: Antibacterial activity against Bacillus subtilis ATCC 6633 after 18 hrs by agar dilution method; conditions: ATCC 6633, 18 h; method in brief: as §1
# [37] = test system: Enterococcus faecalis; experiment: Antibacterial activity against Enterococcus faecalis N518 after 18 hrs by agar dilution method; conditions: N518, 18 h; method in brief: as §1
# [38] = test system: Bacillus cereus; experiment: Antibacterial activity against Bacillus cereus N190 after 18 hrs by agar dilution method; conditions: N190, 18 h; method in brief: as §1
# [39] = test system: Enterococcus faecium; experiment: Antibacterial activity against Enterococcus faecium N490 after 18 hrs by agar dilution method; conditions: N490, 18 h; method in brief: as §1
# [40] = test system: Enterococcus faecium; experiment: Antibacterial activity against Enterococcus faecium CIP 107387 after 18 hrs by agar dilution method; conditions: CIP 107387, 18 h; method in brief: as §1
# [41] = test system: Staphylococcus aureus; experiment: Antibacterial activity against Staphylococcus aureus CIP 7625 after 18 hrs by agar dilution method; conditions: CIP 7625, 18 h; method in brief: as §1
# [42] = test system: Staphylococcus aureus; experiment: Antibacterial activity against Staphylococcus aureus CIP 53156 after 18 hrs by agar dilution method; conditions: CIP 53156, 18 h; method in brief: as §1
# [43] = test system: Listeria monocytogenes; experiment: Antibacterial activity against Listeria monocytogenes N783 after 18 hrs by agar dilution method; conditions: N783, 18 h; method in brief: as §1
# [44] = test system: Staphylococcus aureus; experiment: Antibacterial activity against Staphylococcus aureus CRBIP 2121 after 18 hrs by agar dilution method; conditions: CRBIP 2121, 18 h; method in brief: as §1
# [45] = test system: Listeria innocua; experiment: Antibacterial activity against Listeria innocua E044 after 18 hrs by agar dilution method; conditions: E044, 18 h; method in brief: as §1
# [46] = test system: Bacillus cereus; experiment: Antibacterial activity against Bacillus cereus CIP 6624 after 18 hrs by agar dilution method; conditions: CIP 6624, 18 h; method in brief: as §1
# [47] = test system: Enterococcus faecalis; experiment: Antibacterial activity against Enterococcus faecalis N491 after 18 hrs by agar dilution method; conditions: N491, 18 h; method in brief: as §1
# [48] = test system: Staphylococcus saprophyticus; experiment: Antibacterial activity against Staphylococcus saprophyticus CIP 76125 after 18 hrs by agar dilution method; conditions: CIP 76125, 18 h; method in brief: as §1
# [49] = test system: Staphylococcus lugdunensis; experiment: Antibacterial activity against Staphylococcus lugdunensis ATCC 43809 after 18 hrs by agar dilution method; conditions: ATCC 43809, 18 h; method in brief: as §1
# [50] = test system: Enterococcus avium; experiment: Antibacterial activity against Enterococcus avium CIP 104053 after 18 hrs by agar dilution method; conditions: CIP 104053, 18 h; method in brief: as §1
smiles,measurement,setting,value
C=C1CC[C@H]2C(C)(C)CCC[C@]2(C)[C@H]1C[C@H](O)C1=CCOC1=O,MIC,[1],25 µM
same,MIC,[2],> 79 µM
same,MIC,[3],50 µM
same,MIC,[4],> 79 µM
same,MIC,[5],> 79 µM
same,MIC,[6],50 µM
same,inhibition of growth at 10 µM,[7],71%
same,MIC,[8],50 µM
same,MIC,[9],50 µM
same,MIC,[10],> 79 µM
same,MIC,[11],> 79 µM
same,inhibition of growth at 10 µM,[12],69%
same,MIC,[13],> 79 µM
same,MIC,[14],50 µM
same,MIC,[15],> 79 µM
same,MIC,[16],> 79 µM
same,MIC,[17],50 µM
same,MIC,[18],> 79 µM
same,MIC,[19],> 79 µM
same,MIC,[20],> 79 µM
same,MIC,[21],50 µM
same,MIC,[22],50 µM
same,MIC,[23],> 79 µM
same,MIC,[24],> 79 µM
same,MIC,[25],> 79 µM
same,MIC,[26],> 79 µM
same,MIC,[27],> 79 µM
same,inhibition of growth at 1 µM,[28],0%
same,inhibition of growth at 1 µM,[29],0%
same,MIC,[30],> 79 µM
same,MIC,[31],50 µM
same,MIC,[32],> 79 µM
same,MIC,[33],25 µM
same,MIC,[34],50 µM
same,MIC,[35],> 79 µM
same,MIC,[36],25 µM
same,MIC,[37],> 79 µM
same,MIC,[38],25 µM
same,MIC,[39],50 µM
same,MIC,[40],> 79 µM
same,MIC,[41],> 79 µM
same,MIC,[42],50 µM
same,MIC,[43],50 µM
same,MIC,[44],50 µM
same,MIC,[45],50 µM
same,MIC,[46],50 µM
same,MIC,[47],> 79 µM
same,MIC,[48],> 79 µM
same,MIC,[49],79 µM
same,MIC,[50],> 79 µM
